# High-throughput results (PubChem BioAssay)
# Diaphorase act: activates diaphorase or chemically reduces, flagging diaphorase assay artifacts; Diaphorase/resazurin coupled assay, resorufin fluorescence, 16 min; active compounds read high; 1 = vehicle wells, 0 = NADH-free wells; activation factor at 20 µM; 0.005% of 190,000 active;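 active = diaphorase activity raised at least twofold by the compound at 20 µM; inactive = activation factor below 2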
#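 test system = bacterial diaphorase enzyme (C. kluyveri) | quantity = enzyme 0.07 U/mL final | reagent = NADH substrate 0.114 mM plus resazurin dye 0.1 mM, final | incubation = 16 min enzyme reaction, ambient temperature | buffer or medium = HEPES pH 7.4 buffer with MgCl2 and Tween 20 | signal = fluorescence of resorufin, 544 nm excitation, 590 nm emission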
# PMI act satM6P: PMI (human) activation, high substrate; coupled PMI enzyme assay, resazurin fluorescence, 20 min; active compounds read high; 1 = untreated enzyme, 0 = substrate-free blank; activation factor at 20 µM; 0.34% of 190,000 active;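 active = activation factor of 2 or more at 20 µM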
# Target sequence (P34949 whole entry, looked up): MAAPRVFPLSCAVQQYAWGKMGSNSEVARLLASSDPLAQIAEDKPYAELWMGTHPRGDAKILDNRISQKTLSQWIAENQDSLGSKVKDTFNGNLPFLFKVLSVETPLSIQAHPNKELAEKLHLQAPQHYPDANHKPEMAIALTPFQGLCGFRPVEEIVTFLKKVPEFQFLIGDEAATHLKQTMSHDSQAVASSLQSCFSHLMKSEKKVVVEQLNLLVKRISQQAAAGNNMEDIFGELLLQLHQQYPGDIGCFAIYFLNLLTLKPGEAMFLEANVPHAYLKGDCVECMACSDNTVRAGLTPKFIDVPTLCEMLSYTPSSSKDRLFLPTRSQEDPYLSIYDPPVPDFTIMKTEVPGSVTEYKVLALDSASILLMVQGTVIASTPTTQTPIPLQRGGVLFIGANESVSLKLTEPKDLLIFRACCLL
#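 Test system: human PMI in coupled enzyme assay; Input: PMI at 15 ng/mL final; Medium: HEPES buffer, pH 7.4; Schedule: 20 min incubation at room temperature; Technique: resorufin fluorescence at Ex 544/Em 590 nm; Compound: 20 µM single dose; Probe or stimulus: Near-saturating mannose-6-phosphate, 1.0 mM.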
# PMI act: activators of human phosphomannose isomerase; P34949; purified human PMI, coupled resazurin fluorescence, 20 min; active compounds read high; 1 = vehicle control, 0 substrate-free wells; activation factor at 20 µM; 0.005% of 190,000 active;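 active = activation factor of 2 or more at 20 µM, relative to plate controls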
# G6PDH CS: L. mesenteroides G6PDH inhibition counter-screen; inhibition, % at 5 µM; Purified L. mesenteroides G6PDH, diaphorase/resazurin coupled fluorescence, 45 min; 0.12% of 200,000 active; in the data active = inhibition above about 50%
# DTT redox prof: compounds producing H2O2 with reducing agent – biochemical, NIH compound library profiling, artefact control for MLSCN library redox annotation, primary screen; 0.03% of 200,000 active; activation, % at 10 µM; DTT-dependent redox cycling H2O2, phenol red/HRP absorbance; 100% = 100 µM peroxide control, 0% = buffer;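 active = activation of at least 50% relative to the plate's high and low controls in the primary single-dose screen; inactive = activation below 50%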;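 also: compound incubated with DTT at 0.8 mM final as the reducing agent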
# Diaphorase inh: counter-screen for diaphorase-based assays: diaphorase inhibitors and chemical oxidizers; diaphorase resazurin-to-resorufin fluorescence, NADH, 16 min; bacterial (C. kluyveri) enzyme, not human; inhibition, % at 20 µM; 0.69% of 190,000 active;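 active = primary screen inhibition at 20 µM above a set limit, cut at about 50% in these data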;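 also: plate controls were DMSO with full reaction for no effect and wells lacking NADH for full effect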
#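 Detection: fluorescence of resorufin formed from resazurin, Ex 544/Em 590 nm; test system: Clostridium kluyveri diaphorase enzyme; amount: 0.14 U/mL diaphorase, enzyme working solution; times: 16-min room-temperature incubation before reading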
# * hit, by the source's call; nt = not tested or not shown. Compounds with a hit are over-represented: about 1.1% of the library has one in this group of screens.
SMILES,Diaphorase act,PMI act satM6P,PMI act,G6PDH CS,DTT redox prof,Diaphorase inh
COc1ccc(NC(=S)Nc2ccc(Oc3ccccc3)cc2)cc1,1.1,0.9,1,1,4,-8
Oc1ccc(CN2CCN(Cc3ccccc3)CC2)c2cccnc12,nt,nt,nt,nt,2,nt
O=C(O)c1cccc(NS(=O)(=O)c2ccc(-c3ccc(S(=O)(=O)Nc4cccc(C(=O)O)c4)cc3)cc2)c1,0.5,0.5,0.9,0,-1,51*
Cc1cc(NC(=O)COc2c(C)cccc2C)no1,0.9,1,0.9,8,0,10
C/C(=N/Nc1ccc(F)cc1)c1ccc(Cl)s1,0.8,2.3*,1.4,-12,0,22
O=C(C1=C(c2ccccc2)C(=O)c2ccccc2C1=O)c1ccccc1,0.6,0.3,0.5,58*,1,40
Cc1ccc(N/N=C2\CCS(=O)(=O)c3sccc32)cc1,0.8,2.8*,1.8,-4,-1,15
CN(C)S(=O)(=O)c1cc(NC(=O)c2cc(=O)[nH]c3ccccc23)ccc1Cl,0.9,1,1,-1,0,6
COc1ccc(S(=O)(=O)N=Nc2c(O)[nH]c3ccccc23)cc1,1.2,2.5*,1.9,8,1,-23
C=CCOc1cccc(CNc2ccc3[nH]c(=O)[nH]c3c2)c1,0.7,0.6,0.8,-3,2,30
CC1CC(=O)c2c(cc3c(-c4c(O)cc(O)c5c(O)c6c(cc45)OC(C)CC6=O)c(O)cc(O)c3c2O)O1 (configuration not stated),0.4,0.8,1,18,2,64*
N=C1CCCN1CC(=O)c1ccc(Br)cc1,0.9,1,1,28,0,8
COc1ccc(N(CCCN2C(=O)c3cccc4cccc(c34)C2=O)C(=O)c2cccc(OC)c2)cc1,0.4,0.9,0.8,-24,0,56*
Nc1[nH]nc2ncc3cc4ccccc4nc3c12,0.5,0.6,0.7,27,-1,55*
NC(=O)CN1CCOCCN(CC(N)=O)CCOCC1,0.9,0.9,1,56*,nt,8
COc1nc(Nc2ccc([N+](=O)[O-])cc2)nc(NC2CCCCC2)n1,0.6,0.8,0.8,11,1,39
CCCNc1sc(S(=O)(=O)CCC)nc1S(=O)(=O)c1ccc(C)cc1,0.9,0.9,1,6,0,11
COc1ccc(-c2csc(NC(=S)NC(=O)c3cccs3)n2)cc1OC,0.4,0.9,0.8,-28,-2,59*
N#Cc1ccccc1NC(=O)C1SC(=Nc2ccccc2)C(C(=O)Nc2ccc(Cl)cc2)=C1N (configuration not stated),0.9,2.3*,1.8,3,0,8
Cc1ccc(S(=O)(=O)NNc2ccccc2)cc1,0.7,2.1*,1.1,1,2,26
O=C(c1ccccc1)c1coc2ccc(O)c(Cl)c12,1,1.1,1,12,2,-3
COc1ccc(NC(=O)CSc2ccc3nnc(-c4cccnc4)n3n2)c(OC)c1,0.8,0.8,0.9,10,0,18
CCOC(=O)C1=C2NC(=O)c3ccccc3N2C(=O)C1,0.9,2*,1.6,5,0,14
COc1ccc(-c2cn3c(C)c(C(=O)Nc4cccc(C)n4)sc3n2)cc1,1,2*,1.7,-1,0,1
COc1ccccc1N/N=C/c1ccc2c(c1)OCO2,0.7,2.3*,1.5,16,0,27
SMILES,Diaphorase act,PMI act satM6P,PMI act,G6PDH CS,DTT redox prof,Diaphorase inh
CC(C)N1CSC(=S)N(Cc2ccccc2)C1,1,1,0.9,15,1,4
CCOc1ccc(NC(=S)Nc2ccc(OCC)cc2)cc1,0.9,0.9,0.9,5,0,15
CCN(CC)S(=O)(=O)c1ccc(/C=C/C(=O)OCC(=O)N(C(C)C)C(C)C)cc1,0.9,1,1,2,0,8
O=c1oc2ccccc2c(Nc2ccccc2O)c1[N+](=O)[O-],0.4,0.8,0.8,19,0,58*
CCCCn1c(NS(=O)(=O)c2ccccc2)c(S(=O)(=O)c2ccc(C)cc2)c2nc3ccccc3nc21,0.6,0.4,0.8,11,100*,35
O=c1cc(O)c2sc(Nc3cccc(C(F)(F)F)c3)nc2[nH]1,0.3,0.5,0.5,16,1,66*
CN(C)/N=C1\CCS(=O)(=O)c2sccc21,0.8,0.8,0.9,2,0,17
Cc1ccc(NC(=O)C2CCN(c3cnccn3)CC2)cc1C,1.2,1.2,1.1,26,-1,-23
CCn1c(CSc2ncccn2)nnc1SCC(=O)N1CCCCC1,1,1,1.1,26,0,2
CC(C(=O)OCc1nnc(-c2ccccc2)o1)N1C(=O)C2CCCCC2C1=O (configuration not stated),1,1,0.9,1,0,5
O=c1c(OC2OC(CO)C(O)C(O)C2O)c(-c2ccc(O)c(O)c2)oc2cc(O)cc(O)c12 (configuration not stated),0.4,0.7,0.4,41,0,62*
CCCSc1nc2sc3c(c2c(=O)[nH]1)CCN(Cc1ccccc1)C3,0.5,1.7,1.3,-44,4,54*
CCOc1cc(/C=C2\C(=O)NN(c3ccccc3)C2=O)cc([N+](=O)[O-])c1O,0.5,1.2,1.3,6,0,53*
CC/C(=N/Nc1cccc(Cl)c1)c1cnnc(SC)n1,1,1.1,1.1,7,2,-2
CC(C)NC(=O)c1ccc2c(c1)S(=O)(=O)c1ccccc1C2=O,1,1.3,1.2,3,0,-2
O=C(N/N=C/c1ccc(N2CCCCC2)o1)c1ccccc1,0.9,0.9,1,10,-1,13
Cn1cccc1/C=N/n1c(-c2ccc(Cl)cc2)n[nH]c1=S,0.7,0.8,0.8,-14,2,28
Nc1ccc2nn(-c3cccc4ccccc34)nc2c1,0.6,0.4,0.6,47,2,41
O=[N+]([O-])c1cc(S(=O)(=O)N2CCCC2)ccc1SCCO,0.9,1.1,1.1,-2,-1,8
CCOCCCNC(=S)N1CCC(C(=O)c2ccc3c(c2)OCCO3)CC1,0.9,0.8,0.9,18,0,11
